Values joined by “and” are separate entries in the source; they are usually repeats but may differ in a detail not shown here. Equal values may be shown once.
Tested on: Fibroblast
Experiment: Multiplex assay against human fibroblast
Type: toxicity, cell-based
Procedure, shortened: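 Per cents of healthy-nucleus cells form the tubulin, mitochondrial-mass and membrane-permeability phenotype values. Live cells were stained at seeding with Hoechst33342, BioTracker Green Microtubule Cytoskeleton Dye, MitoTracker Red and Annexin V Alexa Fluor 680. After compound addition they were imaged on a CQ1 microscope at 37°C and 5% CO2, and CellPathfinder machine-learning gating split them into Hoechst high-intensity objects or normal cells, normal cells into healthy, pyknosed or fragmented nuclei, and pyknosed cells into mitotic or apoptotic.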

[1] = 12 h, 1 µM, compound concentration 1 uM
[2] = 12 h, 10 µM, compound concentration 10 uM
[3] = 24 h, 1 µM, compound concentration 1 uM
[4] = 24 h, 10 µM, compound concentration 10 uM
[5] = 48 h, 1 µM, compound concentration 1 uM
[6] = 48 h, 10 µM, compound concentration 10 uM

O=C(NCC(=O)N1CC[C@H](N[C@H]2CC[C@@](O)(c3ccc(-c4ncccn4)cn3)CC2)C1)c1cccc(C(F)(F)F)c1 [PF-4136309]
Population Apoptotic (%) [1]: 53% and 22% | Population Fragmented Nuclei (%) [1]: 13% and 25% | Population Healthy Nuclei (%) [1]: 63% and 52% | Population Hoechst High Intensity Objects (%) [1]: 2% and 5% | Population Mitochondria Different-Phenotype (%) [1]: 4% and 7% | Population Mitotic Cells (%) [1]: 46% and 77% | Population Normal (%) [1]: 97% and 94% | Population Pyknosed Nuclei (%) [1]: 23% and 21% | Population Tubulin-Different-Phenotype (%) [1]: 28% and 60% | Total Cell Count [1]: 142 and 152 | Population Apoptotic (%) [2]: 60% and 25% | Population Fragmented Nuclei (%) [2]: 18% and 24% | Population Healthy Nuclei (%) [2]: 69% and 52% | Population Hoechst High Intensity Objects (%) [2]: 2% and 5% | Population Membrane Permeable-Phenotype (%) [2]: 0% and 4% | Population Mitochondria Different-Phenotype (%) [2]: 11% and 6% | Population Mitotic Cells (%) [2]: 40% and 75% | Population Normal (%) [2]: 97% and 94% | Population Pyknosed Nuclei (%) [2]: 12% and 23% | Population Tubulin-Different-Phenotype (%) [2]: 46% and 44% | Total Cell Count [2]: 210 and 128 | Population Apoptotic (%) [3]: 61% and 45% | Population Fragmented Nuclei (%) [3]: 14% and 33% | Population Healthy Nuclei (%) [3]: 60% and 52% | Population Hoechst High Intensity Objects (%) [3]: 2% and 4% | Population Mitochondria Different-Phenotype (%) [3]: 4% and 1% | Population Mitotic Cells (%) [3]: 38% and 55% | Population Normal (%) [3]: 97% and 95% | Population Pyknosed Nuclei (%) [3]: 25% and 14% | Population Tubulin-Different-Phenotype (%) [3]: 32% and 52% | Total Cell Count [3]: 139 and 148 | Population Apoptotic (%) [4]: 36% and 30% | Population Fragmented Nuclei (%) [4]: 15% and 29% | Population Healthy Nuclei (%) [4]: 72% and 48% | Population Hoechst High Intensity Objects (%) [4]: 3% and 2% | Population Membrane Permeable-Phenotype (%) [4]: 0% and 6% | Population Mitochondria Different-Phenotype (%) [4]: 10% and 4% | Population Mitotic Cells (%) [4]: 63% and 70% | Population Normal (%) [4]: 96% and 97% | Population Pyknosed Nuclei (%) [4]: 11% and 22% | Population Tubulin-Different-Phenotype (%) [4]: 34% and 52% | Total Cell Count [4]: 203 and 139 | Population Apoptotic (%) [5]: 58% and 50% | Population Fragmented Nuclei (%) [5]: 26% and 36% | Population Healthy Nuclei (%) [5]: 49% | Population Hoechst High Intensity Objects (%) [5]: 2% and 4% | Population Membrane Permeable-Phenotype (%) [5]: 2% and 7% | Population Mitochondria Different-Phenotype (%) [5]: 2% and 4% | Population Mitotic Cells (%) [5]: 41% and 50% | Population Normal (%) [5]: 97% and 95% | Population Pyknosed Nuclei (%) [5]: 24% and 13% | Population Tubulin-Different-Phenotype (%) [5]: 27% and 46% | Total Cell Count [5]: 149 and 137 | Population Apoptotic (%) [6]: 47% and 63% | Population Fragmented Nuclei (%) [6]: 18% and 31% | Population Healthy Nuclei (%) [6]: 72% and 52% | Population Hoechst High Intensity Objects (%) [6]: 6% | Population Membrane Permeable-Phenotype (%) [6]: 0% and 6% | Population Mitochondria Different-Phenotype (%) [6]: 15% and 6% | Population Mitotic Cells (%) [6]: 52% and 36% | Population Normal (%) [6]: 93% | Population Pyknosed Nuclei (%) [6]: 9% and 15% | Population Tubulin-Different-Phenotype (%) [6]: 47% and 54% | Total Cell Count [6]: 195 and 129

CC(C)(C)c1cc(NC(=O)Nc2ccc(-c3cn4c(n3)sc3cc(OCCN5CCOCC5)ccc34)cc2)no1 [QUIZARTINIB]
Population Apoptotic (%) [1]: 42% and 41% | Population Fragmented Nuclei (%) [1]: 16% and 24% | Population Healthy Nuclei (%) [1]: 65% and 52% | Population Hoechst High Intensity Objects (%) [1]: 2% | Population Membrane Permeable-Phenotype (%) [1]: 0% and 1% | Population Mitochondria Different-Phenotype (%) [1]: 7% and 5% | Population Mitotic Cells (%) [1]: 57% and 58% | Population Normal (%) [1]: 97% | Population Pyknosed Nuclei (%) [1]: 17% and 23% | Population Tubulin-Different-Phenotype (%) [1]: 31% and 41% | Total Cell Count [1]: 150 and 137 | Population Apoptotic (%) [2]: 43% and 48% | Population Fragmented Nuclei (%) [2]: 34% and 35% | Population Healthy Nuclei (%) [2]: 56% and 45% | Population Hoechst High Intensity Objects (%) [2]: 3% and 5% | Population Membrane Permeable-Phenotype (%) [2]: 0% and 5% | Population Mitochondria Different-Phenotype (%) [2]: 10% and 5% | Population Mitotic Cells (%) [2]: 56% and 51% | Population Normal (%) [2]: 96% and 94% | Population Pyknosed Nuclei (%) [2]: 8% and 18% | Population Tubulin-Different-Phenotype (%) [2]: 75% and 70% | Total Cell Count [2]: 190 and 162 | Population Apoptotic (%) [3]: 58% and 42% | Population Fragmented Nuclei (%) [3]: 14% and 25% | Population Healthy Nuclei (%) [3]: 72% and 61% | Population Hoechst High Intensity Objects (%) [3]: 1% and 3% | Population Membrane Permeable-Phenotype (%) [3]: 0% and 2% | Population Mitochondria Different-Phenotype (%) [3]: 6% | Population Mitotic Cells (%) [3]: 41% and 57% | Population Normal (%) [3]: 98% and 96% | Population Pyknosed Nuclei (%) [3]: 12% and 13% | Population Tubulin-Different-Phenotype (%) [3]: 32% and 44% | Total Cell Count [3]: 137 and 152 | Population Apoptotic (%) [4]: 75% and 39% | Population Fragmented Nuclei (%) [4]: 33% and 40% | Population Healthy Nuclei (%) [4]: 57% and 46% | Population Hoechst High Intensity Objects (%) [4]: 1% and 4% | Population Membrane Permeable-Phenotype (%) [4]: 0% and 1% | Population Mitochondria Different-Phenotype (%) [4]: 21% and 10% | Population Mitotic Cells (%) [4]: 25% and 60% | Population Normal (%) [4]: 98% and 95% | Population Pyknosed Nuclei (%) [4]: 8% and 13% | Population Tubulin-Different-Phenotype (%) [4]: 71% and 70% | Total Cell Count [4]: 190 and 179 | Population Apoptotic (%) [5]: 75% and 42% | Population Fragmented Nuclei (%) [5]: 19% and 30% | Population Healthy Nuclei (%) [5]: 71% and 60% | Population Hoechst High Intensity Objects (%) [5]: 8% and 3% | Population Membrane Permeable-Phenotype (%) [5]: 0% and 1% | Population Mitochondria Different-Phenotype (%) [5]: 5% and 8% | Population Mitotic Cells (%) [5]: 25% and 57% | Population Normal (%) [5]: 91% and 96% | Population Pyknosed Nuclei (%) [5]: 9% | Population Tubulin-Different-Phenotype (%) [5]: 38% and 34% | Total Cell Count [5]: 145 and 158 | Population Apoptotic (%) [6]: 79% and 60% | Population Fragmented Nuclei (%) [6]: 30% and 44% | Population Healthy Nuclei (%) [6]: 56% and 50% | Population Hoechst High Intensity Objects (%) [6]: 7% and 3% | Population Membrane Permeable-Phenotype (%) [6]: 0% and 2% | Population Mitotic Cells (%) [6]: 20% and 40% | Population Normal (%) [6]: 92% and 96% | Population Pyknosed Nuclei (%) [6]: 13% and 5% | Population Tubulin-Different-Phenotype (%) [6]: 74% and 59% | Total Cell Count [6]: 195
